According to ChEMBL document CHEMBL2163317, “Selective inhibition of the tumor marker aldo-keto reductase family member 1B10 by oleanolic acid” (J Nat Prod, 2011):
Activity calls are given as the source filed them. The calls are words filed in the database; no cut-off is given here.

Experiments:
[1] = biological target: T1, Aldo-keto reductase family 1 member B10 (Homo sapiens, UniProt O60218); experiment: Inhibition of reductase activity of N-terminal 6His-tagged human AKR1B10 expressed in Escherichia coli BL21(DE3) assessed as pyridine-3-aldehyde reduction
Method in brief: (§1)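 Forward reductase assay at 25 C with purified recombinant enzyme from E. coli BL21(DE3) pLysS. Buffer was 0.1 M potassium phosphate pH 7.4 with 0.1 mM NADPH and 0.2 mM pyridine-3-aldehyde. Rate read as NADPH absorbance change at 340 nm. IC50 reported as mean of at least three determinations. Selectivity is the AKR1B1 IC50 divided by the AKR1B10 IC50.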
Target sequence in this assay (O60218 whole entry): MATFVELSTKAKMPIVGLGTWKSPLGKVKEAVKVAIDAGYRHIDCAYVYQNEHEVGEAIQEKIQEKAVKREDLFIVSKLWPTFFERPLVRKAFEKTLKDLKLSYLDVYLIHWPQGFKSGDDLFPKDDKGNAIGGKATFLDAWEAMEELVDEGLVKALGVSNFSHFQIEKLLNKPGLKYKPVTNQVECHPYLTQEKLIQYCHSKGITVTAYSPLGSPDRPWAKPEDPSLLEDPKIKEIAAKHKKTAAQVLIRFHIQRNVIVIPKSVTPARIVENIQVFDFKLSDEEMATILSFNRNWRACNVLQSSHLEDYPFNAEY

[2] = biological target: Aldo-keto reductase family 1 member B1 (Homo sapiens, UniProt P15121); experiment: Inhibition of reductase activity of N-terminal 6His-tagged human recombinant AKR1B1 expressed in Escherichia coli BL21(DE3) assessed as assessed as pyridine-3-aldehyde reduction; method in brief: as §1
Homo sapiens = organism: Homo sapiens; experiment: Selectivity ratio of IC50 for human recombinant AKR1B1 to IC50 for human AKR1B10; method in brief: as §1
[3] = biological target: T1, Aldo-keto reductase family 1 member B10; experiment: Inhibition of N-terminal 6His-tagged human AKR1B10 overexpressed in human HeLa cells assessed as inhibition of […] at 1 uM pretreated for 2 hrs before [1-14C]farnesol challenge measured after 6 hrs; type: cell-based
Method in brief: (§2)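 HeLa cells were transfected with a pGW1 plasmid carrying AKR1B10 cDNA. Culture was DMEM with 10% FBS at 37 C and 5% CO2. Cells were pretreated with inhibitor for 2 h, then incubated with 20 μM [1-14C] labelled substrate for 6 h. Inhibition of farnesal reduction is the mean of duplicate experiments.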
Target sequence in this assay (O60218 whole entry, looked up): as the sequence (O60218 whole entry) above

HT-29 [4] = experiment: Cytotoxicity against human HT-29 cells at 10 uM after 96 hrs by trypan blue exclusion assay; type: functional, cell-based
HT-29 [5] = experiment: Cytotoxicity against human mitomycin C-resistant HT-29 cells assessed as growth inhibition after 96 hrs by trypan blue exclusion assay; type: functional, cell-based
HT-29 [6] = experiment: Cytotoxicity against human HT-29 cells at 30 uM after 96 hrs by trypan blue exclusion assay; type: functional, cell-based
HT-29 [7] = experiment: Cytotoxicity against human HT-29 cells after 96 hrs by trypan blue exclusion assay; type: functional; settings: HT-29, 96 h, read-out: LD50 (the source's name)
HT-29 [8] = experiment: Inhibition of AKR1B10 mRNA expression in human HT-29 cells at 3 to 30 uM after 24 hrs by RT-PCR analysis; type: functional, cell-based
Method in brief: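 HT29 cells were treated for 24 h with 3, 10 and 30 μM compound. Total RNA was then extracted, and AKR1B10 mRNA was analysed by reverse transcription-PCR.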

DNA polymerase beta = DNA polymerase beta (Homo sapiens, UniProt P06746); experiment: Inhibition of DNA polymerase beta
Phospholipase A2 = Phospholipase A2 (Homo sapiens, UniProt P04054); experiment: Inhibition of phospholipase A2
Phospholipase A2, sequence (P04054 whole entry): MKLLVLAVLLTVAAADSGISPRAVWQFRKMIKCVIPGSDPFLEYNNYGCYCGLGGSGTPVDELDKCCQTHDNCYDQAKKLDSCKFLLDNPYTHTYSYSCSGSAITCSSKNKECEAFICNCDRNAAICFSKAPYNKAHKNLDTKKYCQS

[9] = biological target: T1, Aldo-keto reductase family 1 member B10; experiment: Inhibition of N-terminal 6His-tagged human AKR1B10 overexpressed in human HeLa cells assessed as inhibition of […] pretreated for 2 hrs before [1-14C]farnesol challenge measured after 6 hrs; type: cell-based; method in brief: as §2
Target sequence in this assay (O60218 whole entry, looked up): as the sequence (O60218 whole entry) above

[10] = biological target: T1, Aldo-keto reductase family 1 member B10; experiment: Competitive inhibition of dehydrogenase activity of N-terminal 6His-tagged human AKR1B10 expressed in Escherichia coli BL21(DE3) assessed as NADP+-linked geraniol oxidation
Target sequence in this assay (O60218 whole entry): as above

[11] = biological target: Aldo-keto reductase family 1 member B10 (Homo sapiens, UniProt O60218, K125L); experiment: Competitive inhibition of dehydrogenase activity of N-terminal 6His-tagged human AKR1B10 K125L mutant expressed in Escherichia coli BL21(DE3) assessed as NADP+-linked geraniol oxidation
Aldo-keto reductase family 1 member B10 (Homo sapiens, UniProt O60218, K125L), sequence (O60218 whole entry K125L): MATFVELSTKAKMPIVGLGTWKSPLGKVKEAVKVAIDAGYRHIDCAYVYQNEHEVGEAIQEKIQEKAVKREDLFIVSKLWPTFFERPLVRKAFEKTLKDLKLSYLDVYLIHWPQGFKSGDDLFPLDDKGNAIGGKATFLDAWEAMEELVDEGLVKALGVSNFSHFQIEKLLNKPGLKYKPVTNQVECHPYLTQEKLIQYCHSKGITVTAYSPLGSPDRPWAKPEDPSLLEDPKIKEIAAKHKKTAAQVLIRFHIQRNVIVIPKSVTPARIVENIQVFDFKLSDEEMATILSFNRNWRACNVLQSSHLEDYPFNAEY

[12] = biological target: Aldo-keto reductase family 1 member B10 (Homo sapiens, UniProt O60218, V301L); experiment: Competitive inhibition of dehydrogenase activity of N-terminal 6His-tagged human AKR1B10 V301L mutant expressed in Escherichia coli BL21(DE3) assessed as NADP+-linked geraniol oxidation
Aldo-keto reductase family 1 member B10 (Homo sapiens, UniProt O60218, V301L), sequence (O60218 whole entry V301L): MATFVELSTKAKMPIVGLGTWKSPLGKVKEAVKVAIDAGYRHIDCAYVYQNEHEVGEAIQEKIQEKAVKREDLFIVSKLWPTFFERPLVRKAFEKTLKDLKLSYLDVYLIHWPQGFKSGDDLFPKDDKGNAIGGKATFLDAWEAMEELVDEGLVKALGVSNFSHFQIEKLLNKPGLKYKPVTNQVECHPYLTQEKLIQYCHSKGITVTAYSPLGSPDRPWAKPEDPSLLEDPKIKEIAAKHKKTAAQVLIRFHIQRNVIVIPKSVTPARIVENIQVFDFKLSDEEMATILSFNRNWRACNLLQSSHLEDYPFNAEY

[13] = biological target: Aldo-keto reductase family 1 member B10 (Homo sapiens, UniProt O60218, Q303S); experiment: Competitive inhibition of dehydrogenase activity of N-terminal 6His-tagged human AKR1B10 Q303S mutant expressed in Escherichia coli BL21(DE3) assessed as NADP+-linked geraniol oxidation
Aldo-keto reductase family 1 member B10 (Homo sapiens, UniProt O60218, Q303S), sequence (O60218 whole entry Q303S): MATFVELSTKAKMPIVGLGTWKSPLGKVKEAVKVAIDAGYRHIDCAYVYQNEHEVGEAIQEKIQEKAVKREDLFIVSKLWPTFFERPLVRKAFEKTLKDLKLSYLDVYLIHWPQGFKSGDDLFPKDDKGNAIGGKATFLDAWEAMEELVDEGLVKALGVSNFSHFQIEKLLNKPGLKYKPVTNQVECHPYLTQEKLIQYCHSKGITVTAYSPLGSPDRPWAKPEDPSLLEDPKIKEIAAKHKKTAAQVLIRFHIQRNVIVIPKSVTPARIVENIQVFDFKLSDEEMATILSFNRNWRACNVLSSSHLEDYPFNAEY

[14] = biological target: Aldo-keto reductase family 1 member B10 (Homo sapiens, UniProt O60218, W220Y); experiment: Competitive inhibition of dehydrogenase activity of N-terminal 6His-tagged human AKR1B10 W220Y mutant expressed in Escherichia coli BL21(DE3) assessed as NADP+-linked geraniol oxidation
Aldo-keto reductase family 1 member B10 (Homo sapiens, UniProt O60218, W220Y), sequence (O60218 whole entry W220Y): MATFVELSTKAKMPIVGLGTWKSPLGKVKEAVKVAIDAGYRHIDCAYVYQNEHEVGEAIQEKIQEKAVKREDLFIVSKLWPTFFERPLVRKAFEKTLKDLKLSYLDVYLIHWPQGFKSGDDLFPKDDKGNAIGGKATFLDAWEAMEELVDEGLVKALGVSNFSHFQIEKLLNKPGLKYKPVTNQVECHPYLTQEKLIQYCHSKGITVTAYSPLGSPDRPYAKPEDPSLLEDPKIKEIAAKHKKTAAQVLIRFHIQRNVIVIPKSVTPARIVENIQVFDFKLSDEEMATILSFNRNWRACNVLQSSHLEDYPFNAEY

[15] = biological target: T1, Aldo-keto reductase family 1 member B10; experiment: Non-competitive inhibition of reductase activity of N-terminal 6His-tagged human AKR1B10 expressed in Escherichia coli BL21(DE3) assessed as pyridine-3-aldehyde reduction
Target sequence in this assay (O60218 whole entry, looked up): as the sequence (O60218 whole entry) above

SMILES	IC50 [1] [µM]	IC50 [2] [µM]	Ratio IC50 (Homo sapiens)	further results
C[C@H]1[C@H](C)CC[C@]2(C(=O)O)CC[C@]3(C)C(=CC[C@@H]4[C@@]5(C)C[C@@H](O)[C@H](O)[C@@](C)(CO)[C@@H]5CC[C@]43C)[C@H]12 [ASIATIC ACID]	5.9	34	6	–
C=C(C)[C@@H]1CC[C@]2(C(=O)O)CC[C@]3(C)[C@H](CC[C@@H]4[C@@]5(C)CC[C@H](O)C(C)(C)[C@@H]5CC[C@]43C)[C@@H]12 [BETULINIC ACID]	2	11	6	–
CC1(C)[C@@H](O)CC[C@]2(C)[C@H]3C(=O)C=C4[C@@H]5C[C@@](C)(C(=O)O)CC[C@]5(C)CC[C@@]4(C)[C@]3(C)CC[C@@H]12 [ENOXOLONE]	4.9	280	57	inhibition [3]: Active
CC1(C)CC[C@]2(CO)CC[C@]3(C)C(=CC[C@@H]4[C@@]5(C)CC[C@H](O)C(C)(C)[C@@H]5CC[C@]43C)[C@@H]2C1 [ERYTHRODIOL]	30	84	3	–
C[C@H](CCC(=O)O)[C@H]1CC[C@H]2[C@@H]3CC[C@@H]4C[C@@H](O)CC[C@]4(C)[C@H]3CC[C@]12C [ISOLITHOCHOLIC ACID]	–	–	–	Ki [1]: 0.015 µM
CC1(C)CC[C@]2(C(=O)O)CC[C@]3(C)C(=CC[C@@H]4[C@@]5(C)C[C@@H](O)[C@H](O)C(C)(C)[C@@H]5CC[C@]43C)[C@@H]2C1 [MASLINIC ACID]	0.63	72	114	–
CC1(C)CC[C@]2(C(=O)O)CC[C@]3(C)C(=CC[C@@H]4[C@@]5(C)CC[C@H](O)C(C)(C)[C@@H]5CC[C@]43C)[C@@H]2C1 [OLEANOLIC_ACID]	–	124	–	inhibition [3]: Active; Activity (HT-29 [4]): Active; growth inhibition (GI) (HT-29 [5]): Dose-dependent effect; Activity (HT-29 [6]): Active; CC50 (HT-29 [7]): 180 µM; inhibition (HT-29 [8]): inactive; IC50 (DNA polymerase beta): 3 µM; IC50 (Phospholipase A2): 3 µM
COc1ccc2c(C(=S)N(C)CC(=O)O)cccc2c1C(F)(F)F [TOLRESTAT]	–	–	–	inhibition [9]: Active; Ki [1]: 0.05 µM; Activity (HT-29 [6]): Active
C[C@H]1[C@H](C)CC[C@]2(C(=O)O)CC[C@]3(C)C(=CC[C@@H]4[C@@]5(C)CC[C@H](O)C(C)(C)[C@@H]5CC[C@]43C)[C@H]12 [URSOLIC ACID]	4	41	10	Ki [10]: 2 µM; Ki [11]: 2.8 µM; Ki [12]: 2.1 µM; Ki [13]: 3.7 µM; Ki [14]: 6 µM; inhibition [15]: Active
